In ChEMBL document CHEMBL1150335, “Benzoylurea derivatives as a novel class of antimitotic agents: synthesis, anticancer activity, and structure-activity relationships” (J Med Chem, 2008):
The source made the active and inactive calls. The calls are words filed in the database; no cut-off is given here.

Experiments:
CCRF-CEM [1] = test: Antiproliferative activity against human CEM cells after 72 hrs by trypan blue assay; assay type: functional, cell-based
Procedure, shortened: (§1)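 Cells kept in RPMI-1640 with 10% heat-inactivated fetal calf serum, penicillin and streptomycin, 5% CO2, 37 °C, used in exponential growth. 1 × 10⁵ cells per well exposed to compound at 0.001–10 µM at 37 °C (48 h in methods, 72 h in table footnotes). Viability by Trypan blue versus untreated controls. IC50 by nonlinear regression, duplicate, three repeats.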

MCF7 = test: Antiproliferative activity against human MCF7 cells after 72 hrs by trypan blue assay; assay type: functional, cell-based; conditions: MCF7, 72 h; procedure, shortened: as §1
Mus musculus = test: Toxicity in human Bel7402 cells xenografted BALB/c mouse assessed as body weight at 10 mg/kg, ip q2d after 25 days relative to control; assay type: organism-based, Bel-7402; design: dose 10 mg/kg, route intraperitoneal; conditions: in vivo, 600 h
Procedure, shortened: (§2)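 Male Balb/c nude mice (16-20 g, 6-7 weeks) given sc Bel-7402 cells, 5 × 10⁶ per mouse, on the back. Six injections q2d. Tumor volume measured weekly by calipers = length × width² × 0.52. Body weight recorded before and after treatment.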

Daudi = test: Antiproliferative activity against human Daudi cells after 72 hrs by trypan blue assay; assay type: functional, cell-based; procedure, shortened: as §1
CCRF-CEM [2] = test: Cell cycle arrest in human CEM cells assessed as accumulation at M phase at <0.01 uM after 12 hrs by flow cytometry; assay type: functional
Bel-7402 [3] = test: Antitumor activity against human Bel7402 cells xenografted BALB/c mouse assessed as inhibition of tumor growth at 10 mg/kg, ip q2d after 25 days relative to control; assay type: functional; conditions: Bel-7402, ip, 600 h, route intraperitoneal; procedure, shortened: as §2
Bel-7402 [4] = test: Antitumor activity against human Bel7402 cells xenografted BALB/c mouse assessed as inhibition of tumor growth at 5 mg/kg, ip q2d after 25 days relative to control; assay type: functional; conditions: Bel-7402, ip, 600 h, route intraperitoneal; procedure, shortened: as §2
Bel-7402 [5] = test: Antitumor activity against human Bel7402 cells xenografted ip dosed BALB/c mouse assessed as inhibition of tumor growth after 25 days relative to control; assay type: functional; conditions: Bel-7402, ip, 600 h
Procedure, shortened: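 Male Balb/c nude mice (16-20 g, 6-7 weeks) given sc Bel-7402 cells (5 × 10⁶/mouse) on the back. On day 12 they were randomized (5/group) to solvent control or 5 or 10 mg/kg ip, six doses q2d. Tumors were measured weekly by caliper, volume = length × width² × 0.52. Inhibition was taken versus solvent-treated controls on day 25 post-treatment.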

[6] = Inhibition of beta tubulin polymerization at 20 uM
[7] = Inhibition of beta tubulin polymerization at 1 uM
CCRF-CEM [8] = test: Cell cycle arrest in human CEM cells assessed as morphological changes at 0.014 uM after 24 hrs by Giemsa staining
[9] = Inhibition of beta tubulin polymerization
PC-3 = test: Antiproliferative activity against human PC3 cells after 72 hrs by trypan blue assay; assay type: functional, cell-based; conditions: PC-3, 72 h; procedure, shortened: as §1
LoVo = test: Antiproliferative activity against human LOVO cells after 72 hrs by trypan blue assay; assay type: functional, cell-based; procedure, shortened: as §1
DU-145 = test: Antiproliferative activity against human DU145 cells after 72 hrs by trypan blue assay; assay type: functional, cell-based; conditions: DU-145, 72 h; procedure, shortened: as §1
CCRF-CEM [10] = test: Cell cycle arrest in human CEM cells assessed as accumulation at G2/M phase at 0.22 uM after 4 to 24 hrs by flow cytometry; assay type: functional, cell-based
Procedure, shortened: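 CEM cells exposed to 0.22 µM compound or left untreated for 4, 12 or 24 h. Fixed in 70% ethanol for at least 12 h at 4 °C, then RNase A 50 µg/mL at 37 °C for 30 min and propidium iodide 50 µg/mL final at 4 °C for 30 min. At least 10⁴ events read by flow cytometry for DNA profile.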

[11] = Antiproliferative activity against human DND1A cells after 72 hrs by trypan blue assay; assay type: functional, cell-based; procedure, shortened: as §1
CCRF-CEM [12] = test: Induction of apoptosis in human CEM cells assessed as Bcl2 phosphorylation at 0.014 to 0.27 uM after 12 to 24 hrs by Western blot; assay type: functional, cell-based
Procedure, shortened: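 CEM cells exposed to 0.014–0.27 µM for 12 or 24 h, then lysed in Tris-HCl pH 7.4 buffer with detergents and protease/phosphatase inhibitors. Equal lysate run on 10% SDS-PAGE and transferred to PVDF. Blocked in 5% milk/TBST, probed with anti-Bcl-2 monoclonal and HRP secondary, detected by ECL; phosphorylated Bcl-2 seen as a separate band.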

Bel-7402 [13] = test: Antiproliferative activity against human Bel7402 cells after 72 hrs by trypan blue assay; assay type: functional, cell-based; conditions: Bel-7402, 72 h; procedure, shortened: as §1
[14] = Antiproliferative activity against human MIA cells after 72 hrs by trypan blue assay; assay type: functional, cell-based; procedure, shortened: as §1

| SMILES | IC50 (CCRF-CEM [1]) [µM] | also measured |
| --- | --- | --- |
| NC(=O)NC(=O)c1ccc(Cl)c(NC(=O)CBr)c1 | 2.91 |  |
| CC(Br)C(=O)Nc1cc(C(=O)NC(N)=O)cc([N+](=O)[O-])c1 (stereo not given) | 1.58 |  |
| NC(=O)NC(=O)c1cc(NC(=O)CBr)ccc1Cl | 0.54 |  |
| NC(=O)NC(=O)c1ccc(F)c(NC(=O)CBr)c1 | 2.29 |  |
| COC(=O)c1cc(NC(=O)C(C)Br)cc(C(=O)NC(N)=O)c1 (stereo not given) | 2.7 |  |
| CC(Br)C(=O)Nc1cc(C(=O)NC(N)=O)cs1 (stereo not given) | 3.94 |  |
| COc1ccc(C(=O)NC(N)=O)cc1NC(=O)C(C)Br (stereo not given) | > 20 |  |
| NC(=O)NC(=O)c1ccc(Cl)c(NC(=O)CCl)c1 | 15.9 |  |
| CC(Br)C(=O)Nc1ccc(C(=O)NC(N)=O)o1 (stereo not given) | 9.44 |  |
| NC(=O)NC(=O)c1cc(NC(=O)CCl)ccc1Cl | 2.44 |  |
| Cc1ccc(C(=O)NC(N)=O)cc1NC(=O)CBr | 4.28 |  |
| NC(=O)NC(=O)c1cccc(NC(=O)CI)c1 | < 0.01 | LD50 (Bel-7402 [5]): 31 mg/kg; inhibition in vivo at 10 mg/kg (Bel-7402 [3]): 57% |
| CC(Br)C(=O)Nc1ccc(Cl)c(C(=O)NC(N)=O)c1 (stereo not given) | 2.55 |  |
| CC(=O)O[C@H]1C(=O)[C@@]2(C)[C@H]([C@H](OC(=O)c3ccccc3)[C@]3(O)C[C@H](OC(=O)[C@H](O)[C@@H](NC(=O)c4ccccc4)c4ccccc4)C(C)=C1C3(C)C)[C@]1(OC(C)=O)CO[C@@H]1C[C@@H]2O |  | Activity [6]: inactive |
| CC[C@]1(O)C[C@H]2CN(CCc3c([nH]c4ccccc34)[C@@](C(=O)OC)(c3cc4c(cc3OC)N(C=O)[C@H]3[C@@](O)(C(=O)OC)[C@H](OC(C)=O)[C@]5(CC)C=CCN6CC[C@]43[C@@H]65)C2)C1 |  | Activity [6]: Active |
| NC(=O)NC(=O)c1cc(NC(=O)CI)ccc1F | < 0.01 | IC50 (MCF7): < 0.01 µM; Activity (Mus musculus): 21.6 g; LD50 (Bel-7402 [5]): 38.8 mg/kg; Activity [7]: Active; IC50 (Daudi): < 0.01 µM; Activity (CCRF-CEM [2]): 37.6%; Activity (CCRF-CEM [8]): Active; inhibition in vivo at 10 mg/kg (Bel-7402 [3]): 86%; IC50 [9]: 0.71 µM; IC50 (PC-3): 0.19 µM; IC50 (LoVo): 0.19 µM; inhibition in vivo at 5 mg/kg (Bel-7402 [4]): 62%; IC50 (DU-145): 0.22 µM; Activity (CCRF-CEM [10]): Active; IC50 [11]: 0.02 µM; Activity (CCRF-CEM [12]): Active; IC50 (Bel-7402 [13]): 0.16 µM; IC50 [14]: 0.054 µM |
| COc1ccc(C(=O)NC(N)=O)cc1NC(=O)CBr | 1.88 |  |
| Cc1ccc(NC(=O)CI)cc1C(=O)NC(N)=O | 20 |  |
| NC(=O)NC(=O)c1ccc(O)c(NC(=O)CBr)c1 | > 20 |  |
| Cc1c(NC(=O)CCl)cccc1C(=O)NC(N)=O | 2.7 |  |

Now from value to compound, other results behind:

| IC50 (CCRF-CEM [1]) [µM] | SMILES | also measured |
| --- | --- | --- |
| > 20 | Cc1c(NC(=O)C(C)Cl)cccc1C(=O)NC(N)=O (stereo not given) |  |
| 1.71 | Cc1c(NC(=O)CBr)cccc1C(=O)NC(N)=O |  |
| 0.52 | CC(Br)C(=O)Nc1ccc(F)c(C(=O)NC(N)=O)c1 (stereo not given) |  |
| 1.16 | NC(=O)NC(=O)c1cc(NC(=O)CBr)ccc1Br |  |
| 1.47 | C[C@H](Br)C(=O)Nc1cccc(C(=O)NC(N)=O)c1 |  |
| > 20 | NC(=O)NC(=O)c1ccc(O)c(NC(=O)CCl)c1 |  |
| 1.53 | NC(=O)NC(=O)c1cc(NC(=O)CBr)cc([N+](=O)[O-])c1 |  |
| 4.05 | NC(=O)NC(=O)c1ccc(NC(=O)CBr)o1 |  |
| 1.91 | COC(=O)c1cc(NC(=O)CI)cc(C(=O)NC(N)=O)c1 |  |
| > 20 | NC(=O)NC(=O)c1ccc(F)c(NC(=O)CCl)c1 |  |
| 3.36 | Cc1ccc(C(=O)NC(N)=O)cc1NC(=O)C(C)Br (stereo not given) |  |
| > 20 | COc1ccc(C(=O)NC(N)=O)cc1NC(=O)C(C)Cl (stereo not given) |  |
| < 0.01 | NC(=O)NC(=O)c1cc(NC(=O)CBr)ccc1F | IC50 (MCF7): 0.08 µM; Activity (Mus musculus): 18.6 g; IC50 (Daudi): 0.015 µM; Activity (CCRF-CEM [2]): 31.3%; inhibition in vivo at 10 mg/kg (Bel-7402 [3]): 52%; inhibition in vivo at 5 mg/kg (Bel-7402 [4]): 37% |
| 1.57 | COc1ccc(NC(=O)CBr)cc1C(=O)NC(N)=O |  |
| > 20 | Cc1ccc(C(=O)NC(N)=O)cc1NC(=O)C(C)Cl (stereo not given) |  |
| > 20 | COc1ccc(C(=O)NC(N)=O)cc1NC(=O)CCl |  |
| 1.13 | NC(=O)NC(=O)c1csc(NC(=O)CBr)c1 |  |
| 16.6 | NC(=O)NC(=O)c1ccc(NC(=O)CCl)o1 |  |
| > 20 | CC(Cl)C(=O)Nc1cc(C(=O)NC(N)=O)ccc1Cl (stereo not given) |  |
| 9.8 | CC(Br)C(=O)Nc1cc(C(=O)NC(N)=O)ccc1Cl (stereo not given) |  |
| 7.68 | NC(=O)NC(=O)c1cc(NC(=O)CCl)ccc1F |  |
| 1.3 | COC(=O)c1cc(NC(=O)CBr)cc(C(=O)NC(N)=O)c1 |  |
| 7.63 | CC(Br)C(=O)Nc1ccc(Br)c(C(=O)NC(N)=O)c1 (stereo not given) |  |
| 0.48 | Cc1c(NC(=O)C(C)Br)cccc1C(=O)NC(N)=O (stereo not given) |  |
| 3.13 | CC(Br)C(=O)Nc1cc(C(=O)NC(N)=O)ccc1F (stereo not given) |  |
| > 20 | Cc1ccc(NC(=O)C(C)Br)cc1C(=O)NC(N)=O (stereo not given) |  |
| 1.47 | C[C@@H](Br)C(=O)Nc1cccc(C(=O)NC(N)=O)c1 |  |
| 3.36 | Cc1ccc(C(=O)NC(N)=O)cc1NC(=O)CCl |  |
| 4.76 | Cc1ccc(NC(=O)CBr)cc1C(=O)NC(N)=O |  |
